Tests used:
Rattus norvegicus [1] = test: Activity at AChE in Charles Foster rat hypothalamus assessed as substrate hydrolyzed per mg of protein at 5 mg/kg, po for 8 days by Ellman's method (reference value: 40.50 +/- 0.76 mol/min); format: functional
Rattus norvegicus [2] = test: (§1) Cognitive enhancing effect in Charles Foster rat assessed as reversal of scopolamine-induced amnesia measured as transfer latency at 5 mg/kg, po for 8 days administered 1 hr prior to scopolamine-challenge on day 7 measured on same day by elevated plus maze test (reference value: 67.83 +/- 0.94 seconds); format: functional
Rattus norvegicus [3] = test: (§2) Cognitive enhancing effect in Charles Foster rat assessed as reversal of scopolamine-induced amnesia measured as transfer latency at 5 mg/kg, po for 8 days administered 1 hr prior to scopolamine-challenge on day 7 measured on day 8 by elevated plus maze test (reference value: 62.17 +/- 0.47 seconds); format: functional
Rattus norvegicus [4] = test: Toxicity in albino rat assessed as change in normal behavioral response upto 100 mg/kg after 30 mins to 48 hrs; format: organism-based; design: dose 100 mg/kg; details: in vivo
In short: (§3)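 Acute toxicity followed OECD guidelines. Nulliparous, non-pregnant female albino rats (120–150 g) were fasted overnight with water ad libitum. Graded oral doses up to 100 mg/kg were given in 0.3% carboxymethyl cellulose. Rats were observed continuously for 30 min, at 2 h and up to 48 h for behavioural or autonomic changes, tremors, convulsions, salivation, diarrhoea, sleep, lacrimation, cardiovascular signs, feeding and mortality.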

Cholinesterase [5] = biological target: T1, Cholinesterase (Homo sapiens, UniProt P06276); test: Competitive inhibition of human serum BChE using butyrylthiocholine iodide as substrate by Lineweaver-Burk plot analysis
T1 sequence (P06276 whole entry): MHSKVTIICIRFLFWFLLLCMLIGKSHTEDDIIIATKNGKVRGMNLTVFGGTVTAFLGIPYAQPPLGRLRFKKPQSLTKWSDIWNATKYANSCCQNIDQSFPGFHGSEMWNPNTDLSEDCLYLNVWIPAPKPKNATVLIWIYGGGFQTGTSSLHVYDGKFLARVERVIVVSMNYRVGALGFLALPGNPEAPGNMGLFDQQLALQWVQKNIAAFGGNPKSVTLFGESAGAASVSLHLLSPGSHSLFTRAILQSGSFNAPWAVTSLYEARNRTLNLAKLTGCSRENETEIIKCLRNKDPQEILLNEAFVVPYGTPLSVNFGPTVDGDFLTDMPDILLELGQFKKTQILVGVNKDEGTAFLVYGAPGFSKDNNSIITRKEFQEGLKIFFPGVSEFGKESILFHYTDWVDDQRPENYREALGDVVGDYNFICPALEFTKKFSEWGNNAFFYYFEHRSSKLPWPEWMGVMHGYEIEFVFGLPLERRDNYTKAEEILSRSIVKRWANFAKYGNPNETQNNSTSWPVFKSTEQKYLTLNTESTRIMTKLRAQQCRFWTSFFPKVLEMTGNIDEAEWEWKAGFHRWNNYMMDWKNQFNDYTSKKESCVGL
In short: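 Ellman assay in phosphate buffer pH 8 with a fixed amount of cholinesterase. Thiocholine substrate was varied from below to above, but near, Km, with or without inhibitor. Inhibition type was assigned from Lineweaver–Burk plots.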

Rattus norvegicus [6] = test: Activity at AChE in Charles Foster rat hypothalamus assessed as substrate hydrolyzed per mg of protein at 10 mg/kg, po for 8 days by Ellman's method (reference value: 40.50 +/- 0.76 mol/min); format: functional
Rattus norvegicus [7] = test: Activity at AChE in Charles Foster rat prefrontal cortex assessed as substrate hydrolyzed per mg of protein at 5 mg/kg, po for 8 days by Ellman's method (reference value: 45.83 +/- 0.94 mol/min); format: functional
Rattus norvegicus [8] = test: Activity at AChE in Charles Foster rat hippocampus assessed as substrate hydrolyzed per mg of protein at 5 mg/kg, po for 8 days by Ellman's method (reference value: 47.50 +/- 0.84 mol/min); format: functional
Rattus norvegicus [9] = test: Cognitive enhancing effect in Wistar rat assessed as reversal of learning impairment measured as transfer latency at 10 mg/kg, po for 8 days measured on first day of test by elevated plus maze test (reference value: 70.846 +/- 0.76 seconds); format: functional
In short: (§4)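 Oral dosing at 5 or 10 mg/kg for 8 days, suspended in 0.3% carboxymethyl cellulose; vehicle-treated controls. Transfer latency on elevated plus maze measured on first and second days of exposure (treatment days 7 and 8). Mean ± SEM, n = 6, one-way ANOVA versus vehicle control.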

Rattus norvegicus [10] = test: Cognitive enhancing effect in Wistar rat assessed as reversal of learning impairment measured as transfer latency at 10 mg/kg, po for 8 days measured on second day of test by elevated plus maze test (reference value: 66.824 +/- 0.47 seconds); format: functional; in short: as §4
Rattus norvegicus [11] = test: Cognitive enhancing effect in Wistar rat assessed as reversal of learning impairment measured as transfer latency at 5 mg/kg, po for 8 days measured on second day of test by elevated plus maze test (reference value: 66.824 +/- 0.47 seconds); format: functional; in short: as §4
Acetylcholinesterase [12] = biological target: T2, Acetylcholinesterase (Electrophorus electricus, UniProt O42275); test: Inhibition of electric eel AChE using acetylthiocholine iodide as substrate preincubated for 20 mins prior to substrate addition by Ellman's method
T2 sequence (O42275 whole entry): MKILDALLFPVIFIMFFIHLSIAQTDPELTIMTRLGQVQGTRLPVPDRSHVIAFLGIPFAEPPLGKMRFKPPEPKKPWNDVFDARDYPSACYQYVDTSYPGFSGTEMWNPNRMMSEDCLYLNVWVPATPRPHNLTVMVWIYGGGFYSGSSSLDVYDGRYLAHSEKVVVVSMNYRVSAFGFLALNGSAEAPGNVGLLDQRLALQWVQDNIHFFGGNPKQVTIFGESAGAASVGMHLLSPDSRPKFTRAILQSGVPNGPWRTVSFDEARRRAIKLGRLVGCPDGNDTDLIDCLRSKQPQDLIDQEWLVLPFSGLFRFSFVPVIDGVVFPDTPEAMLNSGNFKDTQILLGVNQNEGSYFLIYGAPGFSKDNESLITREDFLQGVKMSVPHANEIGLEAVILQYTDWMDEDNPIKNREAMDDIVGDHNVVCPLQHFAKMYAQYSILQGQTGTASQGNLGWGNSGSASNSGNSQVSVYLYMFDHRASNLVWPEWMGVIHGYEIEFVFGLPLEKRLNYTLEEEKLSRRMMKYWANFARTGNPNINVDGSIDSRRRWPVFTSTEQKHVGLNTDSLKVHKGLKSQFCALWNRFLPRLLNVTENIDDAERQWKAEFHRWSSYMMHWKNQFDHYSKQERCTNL

Acetylcholinesterase [13] = biological target: T2, Acetylcholinesterase; test: Non competitive inhibition of electric eel AChE using acetylthiocholine iodide as substrate by Lineweaver-Burk plot analysis
Rattus norvegicus [14] = test: as §1, with “10” for “5”; format: functional
Rattus norvegicus [15] = test: Activity at AChE in Charles Foster rat prefrontal cortex assessed as substrate hydrolyzed per mg of protein at 10 mg/kg, po for 8 days by Ellman's method (reference value: 45.83 +/- 0.94 mol/min); format: functional
Rattus norvegicus [16] = test: Cognitive enhancing effect in Wistar rat assessed as reversal of learning impairment measured as transfer latency at 5 mg/kg, po for 8 days measured on first day of test by elevated plus maze test (reference value: 70.846 +/- 0.76 seconds); format: functional; in short: as §4
Rattus norvegicus [17] = test: Cognitive enhancing effect in po dosed Wistar rat assessed as reversal of learning impairment measured as transfer latency administered for 8 days by elevated plus maze test; format: functional, organism-based; in short: as §4
[18] = Selectivity ratio of IC50 for human serum BChE to IC50 for electric eel AChE
In short: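 Ratio of IC50 (BChE) to IC50 (AChE). Both came from Ellman assays at 0.1 M phosphate pH 8.0 and 0.02 unit/mL enzyme: AChE (stock in phosphate buffer) with acetylthiocholine, human serum BChE (stock in 0.1% gelatine) with butyrylthiocholine.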

Rattus norvegicus [19] = test: as §2, with “10” for “5”; format: functional
Rattus norvegicus [20] = test: Activity at AChE in Charles Foster rat hippocampus assessed as substrate hydrolyzed per mg of protein at 10 mg/kg, po for 8 days by Ellman's method (reference value: 47.50 +/- 0.84 mol/min); format: functional
Rattus norvegicus [21] = test: Toxicity in albino rat assessed as mortality upto 100 mg/kg after 30 mins to 48 hrs; format: organism-based; design: dose 100 mg/kg; details: in vivo; in short: as §3
Cholinesterase [22] = biological target: T1, Cholinesterase; test: Inhibition of human serum BChE using butyrylthiocholine iodide as substrate preincubated for 20 mins prior to substrate addition by Ellman's method
In short: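 Human serum BChE was dissolved in 0.1% gelatine. The final mix held 0.1 M phosphate pH 8.0, DTNB, 0.02 unit/mL enzyme and butyrylthiocholine iodide. Five inhibitor concentrations spanning 20–80% inhibition were preincubated with enzyme for 20 min at 37 °C, then substrate was added. Rate was read at 412 nm over 5 min against an enzyme-free blank. Each point was run in triplicate, and IC50 was read graphically from log concentration–% inhibition curves.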

C/C(=N\NC(=O)Nc1ccncc1)c1ccc(O)cc1
Activity (Rattus norvegicus [1]): 34.13 mol/min | Time (Rattus norvegicus [2]): 65.33 s | Time (Rattus norvegicus [3]): 60.5 s | Activity (Rattus norvegicus [4]): Non-toxic | Ki (Cholinesterase [5]): 0.628 µM | Activity (Rattus norvegicus [6]): 31.5 mol/min | Activity (Rattus norvegicus [7]): 35.5 mol/min | Activity (Rattus norvegicus [8]): 36.33 mol/min | Time (Rattus norvegicus [9]): 48.17 s | Time (Rattus norvegicus [10]): 39.5 s | Time (Rattus norvegicus [11]): 43.17 s | IC50 (Acetylcholinesterase [12]; read-out: IC50): 0.145 µM | IC50 (Acetylcholinesterase [12]; read-out: pIC50 (converted)): 0.148 µM | Ki (Acetylcholinesterase [13]): 0.246 µM | Time (Rattus norvegicus [14]): 64.17 s | Activity (Rattus norvegicus [15]): 33.83 mol/min | Time (Rattus norvegicus [16]): 48.07 s | Activity (Rattus norvegicus [17]): Dose-dependent effect | Ratio IC50 [18]: 2.46 | Time (Rattus norvegicus [19]): 56.83 s | Activity (Rattus norvegicus [20]): 34.17 mol/min | Activity (Rattus norvegicus [21]): Non-toxic | IC50 (Cholinesterase [22]): 0.358 µM

O=C(NN=C(c1ccccc1)c1ccccc1)Nc1ccncc1
Activity (Rattus norvegicus [1]): 31 mol/min | Time (Rattus norvegicus [2]): 64.57 s | Time (Rattus norvegicus [3]): 56.13 s | Activity (Rattus norvegicus [4]): Non-toxic | Ki (Cholinesterase [5]): 16.8 µM | Activity (Rattus norvegicus [6]): 29.17 mol/min | Activity (Rattus norvegicus [7]): 32.67 mol/min | Activity (Rattus norvegicus [8]): 33.67 mol/min | Time (Rattus norvegicus [9]): 43.73 s | Time (Rattus norvegicus [10]): 37.97 s | Time (Rattus norvegicus [11]): 40.42 s | IC50 (Acetylcholinesterase [12]; read-out: IC50): 0.052 µM | Ki (Acetylcholinesterase [13]): 0.082 µM | Time (Rattus norvegicus [14]): 61.83 s | Activity (Rattus norvegicus [15]): 30 mol/min | Time (Rattus norvegicus [16]): 46.81 s | Activity (Rattus norvegicus [17]): Dose-dependent effect | Ratio IC50 [18]: 355 | Time (Rattus norvegicus [19]): 54.17 s | Activity (Rattus norvegicus [20]): 32 mol/min | Activity (Rattus norvegicus [21]): Non-toxic | IC50 (Cholinesterase [22]): 18.5 µM

From ChEMBL document CHEMBL2413015, “Synthesis, evaluation and molecular dynamics study of some new 4-aminopyridine semicarbazones as an antiamnesic and cognition enhancing agents” (Bioorg Med Chem, 2013)
